In ChEMBL document CHEMBL4811322, “Impact of α-modifications on the activity of triazole bisphosphonates as geranylgeranyl diphosphate synthase inhibitors” (Bioorg Med Chem, 2021):
The source made the active and inactive calls. No cut-off for these calls is given here.

Tests used:
[1] = molecular target: T1, Geranylgeranyl pyrophosphate synthase (Homo sapiens) (UniProt O95749); experiment: Inhibition of GGDPS in human RPMI-8226 cells assessed as lowest effective concentration required to show unmodified Rap1a band after 48 hrs by immunoblot analysis; type: cell-based
T1 sequence (whole entry): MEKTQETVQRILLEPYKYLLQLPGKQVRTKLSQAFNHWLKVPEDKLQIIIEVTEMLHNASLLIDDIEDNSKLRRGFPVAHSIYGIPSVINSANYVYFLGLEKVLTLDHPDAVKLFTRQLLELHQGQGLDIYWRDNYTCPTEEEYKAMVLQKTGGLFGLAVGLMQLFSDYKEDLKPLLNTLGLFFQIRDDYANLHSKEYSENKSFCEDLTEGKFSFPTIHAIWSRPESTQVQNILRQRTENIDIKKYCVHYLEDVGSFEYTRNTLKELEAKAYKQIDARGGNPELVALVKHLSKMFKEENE
Procedure, shortened: (§1)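 LEC is the lowest concentration giving both a visible unmodified Rap1a band and a statistically significant rise in lambda light chain (ELISA, two-tailed t-test, p<0.05). RPMI-8226 cells were treated for 48 h. The Rap1a antibody detects only unmodified Rap1a, with β-tubulin as loading control. Lysates were made in RIPA buffer and normalised by BCA.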

[2] = molecular target: T2, Geranylgeranyl pyrophosphate synthase (Homo sapiens, UniProt O95749); experiment: Inhibition of recombinant GGDPS (unknown origin) using FPP and [14C] IPP as substrate preincubated for 10 mins followed by substrate addition measured after 30 mins by liquid scintillation counting method
T2 sequence (O95749 whole entry): T1 sequence (whole entry)
Procedure, shortened: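 In the enzyme assay, each compound was tested in duplicate at multiple concentrations, with three independent experiments. IC50 values were derived from concentration-response curve analysis.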

[3] = molecular target: T1, Geranylgeranyl pyrophosphate synthase (Homo sapiens); experiment: Inhibition of GGDPS in human RPMI-8226 cells assessed as disruption of farnesylation at 0.1 to 1 uM measured after 48 hrs by immunoblot analysis; type: cell-based; conditions: dose 0.1-1 µM
Procedure, shortened: (§2)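 H-Ras farnesylation was checked by immunoblot after RPMI-8226 cells (ATCC) were exposed to compound for 48 h, with lovastatin 10 μM as positive control. Whole-cell RIPA lysates with protease/phosphatase inhibitors were protein-normalised by BCA, run on SDS-PAGE and transferred to PVDF. Blots were probed for H-Ras with β-tubulin as loading control and detected with HRP secondary/ECL. Gels are representative of three independent studies.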

RPMI-8226 = experiment: Cytotoxicity against human RPMI-8226 cells assessed as decrease in cell viability at 10 to 100 uM measured after 48 hrs by MTT assay; type: functional, cell-based; conditions: dose 10-100 µM
Procedure, shortened: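 RPMI-8226 myeloma cells seeded at 2.5 × 10^4 cells per 100 μL well and exposed to compound for 48 h, then MTT read-out. Absorbance of solvent-only control cells set as 100% MTT activity. Data expressed as percentage of control, mean ± SD, n=4.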

[4] = molecular target: T1, Geranylgeranyl pyrophosphate synthase (Homo sapiens); experiment: Inhibition of GGDPS in human RPMI-8226 cells assessed as lowest effective concentration required to show unmodified Rap1a band up to 100 uM after 48 hrs by immunoblot analysis; type: cell-based; conditions: dose microM <=100, time 48.0 hrs; procedure, shortened: as §1
[5] = molecular target: T1, Geranylgeranyl pyrophosphate synthase (Homo sapiens); experiment: Inhibition of GGDPS in human RPMI-8226 cells assessed as increase in intracellular lambda chain level after 48 hrs by ELISA; type: cell-based
Procedure, shortened: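 Intracellular lambda light chain was quantified by ELISA in the same 48 h RPMI-8226 lysates prepared for immunoblotting, with lovastatin 10 μM as positive control. Values are percentage of untreated control, mean ± SD, n=3. Two-tailed t-test against untreated cells, significance at p<0.05.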

[6] = molecular target: T1, Geranylgeranyl pyrophosphate synthase (Homo sapiens); experiment: Inhibition of GGDPS in human RPMI-8226 cells assessed as disruption of farnesylation at 0.05 to 0.5 uM measured after 48 hrs by immunoblot analysis; type: cell-based; conditions: dose 0.05-0.5 µM; procedure, shortened: as §2

SMILES | LED [1] | IC50 [2] | inhibition [3] | Activity (RPMI-8226) | inhibition [4] | inhibition [5] | inhibition [6]
CC(C)=CCC/C(C)=C/Cn1cc(CC(P(=O)(O)O)P(=O)(O)O)nn1 | 0.5 µM |  |  |  |  |  | 
CC(C)=CCC/C(C)=C/Cn1cc(C=C(P(=O)(O)O)P(=O)(O)O)nn1 | 0.25 µM | 2700 nM | inactive | Active |  |  | 
C=C(Cc1cn(C/C=C(\C)CCC=C(C)C)nn1)P(=O)(O)O |  | > 100000 nM |  | inactive | inactive |  | 
CC(C)=CCC/C(C)=C/Cn1cc(CCP(=O)(O)O)nn1 |  | > 100000 nM |  | inactive | inactive |  | 
CCC(Cc1cn(C/C=C(\C)CCC=C(C)C)nn1)(P(=O)(O)O)P(=O)(O)O | 2.5 µM | 5900 nM |  |  |  |  | 
CC(C)=CCC/C(C)=C/Cn1cc(CC(F)(P(=O)(O)O)P(=O)(O)O)nn1 | 0.25 µM | 3000 nM | inactive | Active |  | Active | 
CC(C)=CCC/C(C)=C/Cn1cc(CC(O)(P(=O)(O)O)P(=O)(O)O)nn1 | 0.1 µM |  |  | Active |  |  | inactive
CC(C)=CCC/C(C)=C/Cn1cc(CC(CN)(P(=O)(O)O)P(=O)(O)O)nn1 | 0.5 µM | 2000 nM |  | Active |  |  | 
CC(C)=CCC/C(C)=C/Cn1cc(C2CC2(P(=O)(O)O)P(=O)(O)O)nn1 (stereo not given) | 0.5 µM | 1600 nM | inactive | Active |  |  | 
CC(C)=CCC/C(C)=C/Cn1cc(CC(C)(P(=O)(O)O)P(=O)(O)O)nn1 | 0.1 µM | 1300 nM |  |  |  |  | 
